From the EternaBench riboswitch data

Test system: MS2 coat protein
Test: apparent Kd, MS2 coat protein; higher = weaker binding; RNA-MaP array
Summary of the method: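 Designed RNAs were produced on an Illumina sequencing chip by transcription of sequenced DNA templates. Binding to fluorescently labeled MS2 coat protein (1.5 nM to 3 μM) was measured at room temperature with or without input ligand. The apparent Kd is the median of per-cluster binding-curve fits. Designs were excluded when measured on fewer than 10 clusters.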

[1] = designed as: ON switch for flavin mononucleotide, no ligand
[2] = ligand present: flavin mononucleotide, designed as: ON switch for flavin mononucleotide
[3] = designed as: OFF switch for flavin mononucleotide, no ligand
[4] = ligand present: flavin mononucleotide, designed as: OFF switch for flavin mononucleotide
[5] = designed as: ON switch for theophylline, no ligand
[6] = ligand present: theophylline, designed as: ON switch for theophylline
[7] = designed as: OFF switch for tryptophan, no ligand
[8] = ligand present: tryptophan, designed as: OFF switch for tryptophan

Sequence	apparent Kd [1]	apparent Kd [2]	apparent Kd [3]	apparent Kd [4]	other results
AUGGUGUCUUAAGGAUAUGCUCGACAUGAGGAUCACCCAUGUGCCUCGUUUUCCCAACCGAGGUCGCAGAAGGUAAGUGACGUG	313 nM	37 nM	–	–	–
GGUUGACCUGAGGAACAUGAGGAUCACCCAUGUGUUAGCGGAAAGGAUAUUCGAUUGCACGUUAAGAAGAAGGUUCCAACGUUA	14.4 nM	15.8 nM	–	–	–
AUUAGGCUGCAGGAUAUGAAUCAUGUAACAAUUUCAGAAGGGCAUACAUGAGGAUCACCCAUGUAGUGAUCCGC	–	–	109 nM	220 nM	–
CCUCAAAUGACAUGAGGAUCACCCAUGUAGCGCACAACCGCUAGAAGGACGACAAAGUCUUAUGCGUAGGAUAUAGCGAGCGCG	132 nM	133 nM	–	–	–
UCCUCGUAUUAAGGAUAUAGAAAAGUCACAUGAGGAUCACCCAUGUCUAAGGACGCACUAUGAGUCUAGAAGGUAAUCCGGAAU	78.9 nM	65.5 nM	–	–	–
GUCCACGUCCAAGGAUAUAAUACGAUACAUGAGGAUCACCCAUGUAAGGAGUGUAGAGUACGAUGUUAGAAGGUGGCAUUGCAG	–	–	11.9 nM	11.1 nM	–
UUGAUCGCUCAGAAGGACGCGCAGGACCAAGCCGUAGGAUAUGACGAAUGCUAACGGAGUCCACAUGAGGAUCACCCAUGUGCA	65.2 nM	18.9 nM	–	–	–
UAAAUCUUACAACACAUGAGGAUCACCCAUGUACGGGCGGGAUAGGAUAUCGAAAUGGUCUCAAACGAGAAGGAUCCUUCUUAU	46.7 nM	27.8 nM	–	–	–
CACCCUAAAGGAUAUACAGCAUAGAAAACGGGUAAGUCUAAACAUGAGGAUCACCCAUGUAGAAGGUUAGAAUU	–	–	14.8 nM	14.5 nM	–
GAGAGGAGGGAGAAGGAGAUAGUCUUCGGCAAUCUAGGAUAUCCACGUAGGGAAUCUCACAUGAGGAUCACCCAUGUUCAGCCG	–	–	34.8 nM	31.7 nM	–
GCAAAGUGAUCGGCCGCCACUGCAAUGCUUAAUGGAGGUCCACAUGAGGAUCACCCAUGUCUUCCCAGGACCGGGAUCUCGAGUU	–	–	–	–	apparent Kd (designed as: ON switch for tryptophan, no ligand): 60.7 nM; apparent Kd (ligand present: tryptophan, designed as: ON switch for tryptophan): 66.9 nM
ACAUGAGGAUCACCCAUGUUCACGGUUCACGAAGUCUAAAGCUAGGAUAUCAUUGGGUGGGCGCAUGAGAAGGAGCUUCCCGUA	70.1 nM	44.3 nM	–	–	–
GUCUUGUAAGGAUAUGAUCAGUAGGAAAGAUGGCAGCAUCAUCAGAAGGUACAUGAGGAUCACCCAUGUUGUGA	–	–	17 nM	22.9 nM	–
CUAGAAGACACGGAGGAUAUGUUGUGUAUUACAUGAGGAUCACCCAUGUUCGGAAGUACCGAUUGACAGAAGGCCGUGCAAUCGCU	6.66 nM	5.73 nM	–	–	–
UGAAAUUACGGAGGAUAUCUAUUUACAUGAGGAUCACCCAUGUCCCAGCUACUGCUAUUAUCCGCAGAGAAGGCCGGUGAGUCC	171 nM	105 nM	–	–	–
CUGGUUGUCAAAGGAUAUAAACGAUCACAUGAGGAUCACCCAUGUCUCCCUAUGUUAAUAAGCGCUUAGAAGGUUGAGCCAGCC	–	–	31.3 nM	34.4 nM	–
AAAUGGGAGGUACGCACCACUACAUGAGGAUCACCCAUGUAUAGAAGGCAGGUCUGGACUCGUCCUGAGGAUAUAUGAUUUGAC	–	–	17.9 nM	16.5 nM	–
UAUGUCGCCGAAGAUACCAGCCUGGCAAGCAACAUGAGGAUCACCCAUGUAAUUACUUAUGGCCCUUGGCAGCUUCAAAUAGAGC	–	–	–	–	apparent Kd [5]: 11.4 nM; apparent Kd [6]: 11.8 nM

Sequence	apparent Kd [1]	apparent Kd [2]	apparent Kd [3]	apparent Kd [4]	other results
CCGAGGGUAGGAUAUUAGCACUUCUACAUGAGGAUCACCCAUGUACCUCAUCAUGAUGCCUAAGAAGGACCAGUGU	–	–	65.7 nM	158 nM	–
GUAUGUGGUGAGGAUAUCCACCCGCGGGUAUAUGGAGAAGGCACUACAUGAGGAUCACCCAUGUUAACUUGCCA	–	–	10.1 nM	31.8 nM	–
ACACGCUAAGGAUAUACAUGAGGAUCACCCAUGUUAAAAGUUAAAUAGGAAUGAUACCGUAGAAGGUAGGAUGA	–	–	13.2 nM	11.4 nM	–
AACGAUUAAUCGGCCGCCACUCACAUGAGGAUCACCCAUGUUGUUCUUCCAGGUGGUUCUGUUCCGAGGACCGGGAUUCCGUCCU	–	–	–	–	apparent Kd [7]: 55.1 nM; apparent Kd [8]: 57.5 nM
AUUUGGCGUAGUGUUGCUCGUGGGAUAAAACGAGGACCGGUACGGCCGCCACUCGAUGAUUAACAUGAGGAUCACCCAUGUAAAU	–	–	–	–	apparent Kd [7]: 24.6 nM; apparent Kd [8]: 104 nM
AACAGAAGGCAAGGAUAUAAGGGACCCCCAACAUGAGGAUCACCCAUGUUCUAUGAGGCCGAAUUUUAGAAGGUGCGGGACUAG	43.9 nM	32.2 nM	–	–	–
AACUGGAAGGAAGGAUAUUCAACCACGAUCAGUGCCAAGCACAUGAGGAUCACCCAUGUUGUCCUGAAGAAGGUCCUAUGUCAA	–	–	16.3 nM	11.5 nM	–
GAACAGCGGCAGAAGGACUCGCGAUUGUGUACGAACAUGAGGAUCACCCAUGUGUGAGUAUUCCAGUAGGAUAUGCGUUCUAUA	–	–	17.2 nM	12.1 nM	–
CUGACGUCAGGAUAUGCUAAUAAACAACAUAAAAGACAAGUGCAGAAGGGACAUGAGGAUCACCCAUGUGAAAA	–	–	14.6 nM	15.3 nM	–
AGAAAUGUAUUAGGAUAUUGGCGCGUAUUACGACAAGAAGGAAUACAUGAGGAUCACCCAUGUAACCCGCUCCGCGGUCCAUGG	–	–	101 nM	64.3 nM	–
ACGAGACGUCUGGAUACCAGCCCAGCGAUAAACAUGAGGAUCACCCAUGUCAAACCACCCGGCCCUUGGCAGCCACGUACCUCAC	–	–	–	–	apparent Kd [5]: 14.5 nM; apparent Kd [6]: 10 nM
AUAACAGUGUCGGCCGCCACUAGAACACAUGAGGAUCACCCAUGUGGUGGUACCUCCUAAGACGAUAGGACCGGGACCCAUCUAC	–	–	–	–	apparent Kd [7]: 134 nM; apparent Kd [8]: 95.2 nM
GGGAAACUCUACACUCACAACACAUGAGGAUCACCCAUGUUAAGAAGGUUCAGAACGGGCAAUCGAAAGGAUAUUAGGAUGGCU	–	–	10.7 nM	10.2 nM	–
AGUAAAAGAGGAUAUACAUGAGGAUCACCCAUGUUGGCGCAGACAAUCGAUGCAUCGAGUAGAAGGCUUUCAAU	–	–	21.3 nM	17.1 nM	–
UGGACGCAACGAGCACGAGGUCGGCAGCUACGAGGACCGGUACGGCCGCCACUCGAGUUACGACAUGAGGAUCACCCAUGUAAGG	–	–	–	–	apparent Kd [7]: 41.6 nM; apparent Kd [8]: 178 nM
UCACUACAGUAGAAGGUAGGUACAUGAGGAUCACCCAUGUGGUAGGGAGAUUUACACUGUUUCGCUAAGGAUAUACUGGCCAAU	–	–	207 nM	125 nM	–
CCUAUUCCUACGGAUACCAGACGAUCCGUGGCGUGUGUGAACAUGAGGAUCACCCAUGUAGUCCCUUGGCAGCCGAUGCGGGUAA	–	–	–	–	apparent Kd (designed as: OFF switch for theophylline, no ligand): 34.3 nM; apparent Kd (ligand present: theophylline, designed as: OFF switch for theophylline): 132 nM
UGCAAUGGGUGAGGAUAUACCCACACACAUGAGGAUCACCCAUGUUUCACAAAGGUGAUGACGCGGUAGAAGGCACAAUCCACU	268 nM	98.1 nM	–	–	–
